MOR-DOR inv ag – mu-delta opioid heterodimer inverse agonism; cell-based MOR-DOR heterodimer luminescence; inhibition, % at 9.3 µM; 340,000 tested, 0.21% active; AID 504357; in the data active = inhibition above about 22%, passing the limit was not always enough
Target sequence (P35372 whole entry, looked up): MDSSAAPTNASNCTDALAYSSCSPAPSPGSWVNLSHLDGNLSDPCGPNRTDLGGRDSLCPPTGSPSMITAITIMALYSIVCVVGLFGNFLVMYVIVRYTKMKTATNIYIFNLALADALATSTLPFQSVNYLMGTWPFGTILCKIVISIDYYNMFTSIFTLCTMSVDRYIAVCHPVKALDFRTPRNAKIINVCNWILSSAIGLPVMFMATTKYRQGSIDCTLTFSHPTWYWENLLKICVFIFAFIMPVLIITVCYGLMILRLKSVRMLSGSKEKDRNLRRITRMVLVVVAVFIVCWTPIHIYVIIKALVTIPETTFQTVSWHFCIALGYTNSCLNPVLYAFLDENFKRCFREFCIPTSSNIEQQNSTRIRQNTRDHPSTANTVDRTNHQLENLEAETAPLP
Target sequence (P41143 whole entry, looked up): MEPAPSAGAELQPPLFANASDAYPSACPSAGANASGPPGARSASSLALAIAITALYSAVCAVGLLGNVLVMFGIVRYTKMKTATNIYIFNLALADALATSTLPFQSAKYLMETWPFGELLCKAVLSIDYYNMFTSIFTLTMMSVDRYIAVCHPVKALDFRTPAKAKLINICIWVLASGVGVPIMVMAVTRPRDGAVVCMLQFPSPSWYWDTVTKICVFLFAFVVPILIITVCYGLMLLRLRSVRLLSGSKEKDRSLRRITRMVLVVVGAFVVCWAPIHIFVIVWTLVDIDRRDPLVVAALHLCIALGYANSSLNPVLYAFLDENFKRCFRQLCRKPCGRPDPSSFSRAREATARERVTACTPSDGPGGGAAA
HTR5A inv ag – inverse agonist of human HTR5A in OPRM1-OPRD1 counter-screen | 340,000 tested, 0.083% active | inhibition, % at 9.3 µM | P47898 | AID 504634 | HTR5A cell line, luminescence, inverse agonism; in the data active = inhibition mostly above about 23%, no sharp cut-off; inactive = mostly below about 18%
HTR5A ag – activates human HTR5A in OPRM1-OPRD1 agonist counter-screen | P47898 | HTR5A agonist assay, luminescence, cell-based | activation, % at 9.3 µM | 340,000 tested, 0.61% active | AID 504692; in the data active = activation mostly above about 9.5%, no sharp cut-off; inactive = mostly below about 7.6%
OPRM1-OPRD1 ag – agonists of human mu-delta opioid receptor heterodimerization | cells, OPRM1-OPRD1 heterodimerization, luminescence | activation, % at 9.3 µM | AID 504326 | 340,000 tested, 0.3% active
Lipid droplet – modulators of hepatic lipid droplet formation; AML12 mouse hepatocytes, oleate lipid droplets, BODIPY imaging; inhibition, % at 6.5 µM; AID 1656; 240,000 tested, 0.4% active;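 active = lipid droplet intensity inhibited by at least 50%, with more than 500 cells counted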
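Test system: AML12 hepatocytes (mouse); reagent: oleate loading, 100 µM; dosing: one dose, 6.5 µM compound; incubation: overnight exposure; signal: fluorescence imaging, 20x objective, two fields per well; read-out basis: % inhibition of corrected integrated BODIPY droplet signal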
OPRM1-D1 ag cf – OPRM1-OPRD1 heterodimer agonism, confirmation; 830 tested, 45% active; AID 504904; activation, % at 9.3 µM; cells, MOR-DOR heterodimerization, luminescence complementation; shares compounds with OPRM1-OPRD1 ag
HTR5A ag ctr2 – activates human HTR5A in OPRM1-OPRD1 agonist counter-screen | shares compounds with OPRM1-OPRD1 ag | activation, % at 9.3 µM | HTR5A agonist counterscreen, cell luminescence | 830 tested, 8% active | AID 504905; in the data active = activation above about 17%
Of the large screens only hits and unclear results are named; the others gave an inactive call (follow-up assays come after a bar, where shown). Sampled rows, rich in hits. Any-hit rate of the full collection: about 1.4%. Rule as the data show it, unless noted: active = activation above about 18%; inactive = the rest.

CCn1c(CCC(=O)N(C)CC(=O)Nc2cccc(F)c2)nc2cc(S(=O)(=O)N(C)C)ccc21	none (no result: Lipid droplet)
CCOc1ccc(S(=O)(=O)Nc2ccc(C(=O)NCc3ccncc3)cc2)cc1	none (no result: Lipid droplet)
COc1ccc(NC(=O)C(=O)NCCCO)cc1Cl	none
CCOc1ccc(NC(=O)NCCN2CCN(c3ccccc3F)CC2)cc1	none
Cc1c(C)n(CCc2c[nH]c3ccccc23)ccc1=O	none
CCOc1ccccc1Nc1nnc(SCC(=O)NC(=O)c2cccn2C)s1	none
Cc1ccc2[nH]c3c(N4CCc5ccccc5C4)ncnc3c2c1	OPRM1-OPRD1 ag 371 (no result: Lipid droplet) | OPRM1-D1 ag cf inactive | HTR5A ag ctr2 19
CN(C)C(CNC(=O)c1cc2ccccc2o1)c1ccco1 (stereo not given)	OPRM1-OPRD1 ag 22 (no result: Lipid droplet) | OPRM1-D1 ag cf 147 | HTR5A ag ctr2 inactive
CCOC(=O)C1(CCOc2ccccc2)CCN(Cc2cccn2-c2cccnc2)CC1	OPRM1-OPRD1 ag 224 | OPRM1-D1 ag cf 240 | HTR5A ag ctr2 inactive
OC(CNC1CCCc2ccccc21)COc1ccc2ccccc2c1 (stereo not given)	OPRM1-OPRD1 ag 42 (no result: Lipid droplet) | OPRM1-D1 ag cf 31 | HTR5A ag ctr2 inactive
O=C(O)C1CCC(C(=O)O)SS1 (stereo not given)	none (no result: Lipid droplet)
c1cncc(CNc2nc(-c3cccnc3)nc3ccccc23)c1	none
Cc1cccc(N(C(=O)CNC(=O)c2ccco2)C(C(=O)NC2CCCCC2)c2cccnc2)c1 (stereo not given)	none
O=C(COc1ccc(/C=N/NC(=O)c2cc3ccccc3o2)cc1Br)Nc1ccccc1	OPRM1-OPRD1 ag 45 (no result: Lipid droplet) | OPRM1-D1 ag cf 41 | HTR5A ag ctr2 inactive
COC(=O)CC1(C(=O)OC)Oc2ccc(Br)cc2C(=O)N1c1ccc(Br)cc1Cl (stereo not given)	OPRM1-OPRD1 ag 46 | OPRM1-D1 ag cf inactive | HTR5A ag ctr2 inactive
CCOC(=O)[C@@H]1[C@H]2COc3cc(OC)ccc3[C@H]2N2C(=O)N(c3ccc(OC)cc3)C(=O)[C@]12C	none (no result: Lipid droplet)
Cc1ccccc1N(CC(=O)N/N=C/c1ccc(F)cc1)C(=O)c1ccccc1	OPRM1-OPRD1 ag 30 | OPRM1-D1 ag cf 46 | HTR5A ag ctr2 inactive
O=C(NCc1cccs1)C1CCC(CNS(=O)(=O)c2ccccc2)CC1 (stereo not given)	none
CN(C)C(CNC(=O)c1ccc(C(F)(F)F)cc1)c1ccco1 (stereo not given)	OPRM1-OPRD1 ag 51 | OPRM1-D1 ag cf 52 | HTR5A ag ctr2 inactive
O=C(N/C(=C\c1ccccc1)C(=O)N1CCOCC1)c1ccccc1Cl	none
O=S(=O)(Nc1cc(Cl)ccc1-n1cncn1)c1ccccc1Cl	OPRM1-OPRD1 ag 73 (no result: Lipid droplet) | OPRM1-D1 ag cf inactive | HTR5A ag ctr2 inactive
Cc1ccc(SCC(=O)Nc2ccc(-c3nc4ccccc4[nH]3)cc2)cc1	OPRM1-OPRD1 ag 34 | OPRM1-D1 ag cf 29 | HTR5A ag ctr2 inactive
CCCn1nc(C(=O)NNC(=O)Cc2ccc(S(=O)(=O)N3CCOCC3)s2)c2ccccc2c1=O	none (no result: Lipid droplet)
Cc1cc2c(cc1C)CSC(c1c(O)ccc3ccccc13)SC2	OPRM1-OPRD1 ag 31 | OPRM1-D1 ag cf 19 | HTR5A ag ctr2 inactive
CCOCC(=O)Nc1nc2ccc(OCC)cc2s1	none
COc1ccc(C2/C=C\CN(C(=O)Nc3ccc(C(F)(F)F)cc3)CC(=O)N2Cc2ccc(F)cc2)cc1 (stereo not given)	HTR5A ag 20, OPRM1-OPRD1 ag 58 | OPRM1-D1 ag cf inactive | HTR5A ag ctr2 inactive
O=[N+]([O-])c1ccc(N2CCN(CCO)CC2)cc1Sc1nc2ccccc2[nH]1	OPRM1-OPRD1 ag 19 (no result: Lipid droplet) | OPRM1-D1 ag cf inactive | HTR5A ag ctr2 17
COc1ccc(CCn2c(=S)[nH]c3cc(C(=O)NCc4ccco4)ccc3c2=O)cc1OC	OPRM1-OPRD1 ag 28 (no result: Lipid droplet) | OPRM1-D1 ag cf 24 | HTR5A ag ctr2 inactive
CN(C)CCCN(C(=O)c1ccc(Br)s1)c1nc2cc3c(cc2s1)OCCO3	OPRM1-OPRD1 ag 35 (no result: Lipid droplet) | OPRM1-D1 ag cf 93 | HTR5A ag ctr2 inactive
O=S(=O)(Nc1ccc(Cl)cn1)c1ccc(F)cc1	none
Cc1cccn2c(=O)c3cc(S(=O)(=O)c4ccc(F)cc4)c(=N)n(Cc4ccco4)c3nc12	none
O=C(NCCc1ccc(Cl)cc1)C1CCN(S(=O)(=O)c2ccc(Br)s2)CC1	none
COc1cc(NC(=O)c2ccc(Cl)cc2)c(Cl)cc1NC(=O)c1cccnc1	none
Cc1sc(NC(=S)NC(=O)C2CCCCC2)c(C(N)=O)c1C	OPRM1-OPRD1 ag 19 | OPRM1-D1 ag cf 21 | HTR5A ag ctr2 inactive
CCn1c(=O)c(C(=O)NCc2cccnc2)c(O)c2ccccc21	OPRM1-OPRD1 ag 19 (no result: Lipid droplet) | OPRM1-D1 ag cf 29 | HTR5A ag ctr2 inactive
O=C(O)CC1(CC(=O)Nc2ccc(Oc3cccc(C(F)(F)F)c3)nc2)CCCC1	none (no result: MOR-DOR inv ag, HTR5A inv ag, HTR5A ag, OPRM1-OPRD1 ag)
CCCCCn1nc(C)c(/C=N/NC(=O)c2ccoc2C)c1C	none
CCOC(=O)C1(Cc2ccccc2)CCN(Cc2cccn2-c2cccnc2)CC1	OPRM1-OPRD1 ag 41 | OPRM1-D1 ag cf 55 | HTR5A ag ctr2 inactive
CCOC(=O)C1(Cc2ccccc2)CCN(Cc2cccn2-c2nccs2)CC1	OPRM1-OPRD1 ag 27 | OPRM1-D1 ag cf 224 | HTR5A ag ctr2 inactive
CN1CCN(CC(=O)n2c3c(c4ccccc42)CCCC3)CC1	none (no result: Lipid droplet)
Cc1ccc(CC(=O)NCC(c2ccco2)N(C)C)cc1C (stereo not given)	OPRM1-OPRD1 ag 69 | OPRM1-D1 ag cf 56 | HTR5A ag ctr2 inactive
CCc1ccc(NC(=O)N(CCCN2CCOCC2)Cc2cccs2)cc1	OPRM1-OPRD1 ag 34 (no result: Lipid droplet) | OPRM1-D1 ag cf 47 | HTR5A ag ctr2 inactive
Cc1ccc2cc(CCNS(=O)(=O)c3ccc(Br)cc3)c(=O)[nH]c2c1C	none
Cc1ccc2nc(-c3ccc(SCC(=O)Nc4nnc(C)s4)nc3)[nH]c2c1	OPRM1-OPRD1 ag 24 | OPRM1-D1 ag cf inactive | HTR5A ag ctr2 inactive
O=C(CNc1ccc2ccccc2c1)N/N=C/c1ccc([N+](=O)[O-])o1	HTR5A ag 9.3, OPRM1-OPRD1 ag 38 | OPRM1-D1 ag cf inactive | HTR5A ag ctr2 inactive
Cc1cc(C(=O)OCC(=O)Nc2nc(-c3ccccc3)cs2)c(C)o1	none (no result: Lipid droplet)
CN(C)CCC1c2ccc(Cl)cc2CCc2cccnc21 (stereo not given) (tested in a mixture with another compound)	none
O=C(Nc1ccccc1)c1ccc(NC2CCCCC2)c(S(=O)(=O)N2CCOCC2)c1	OPRM1-OPRD1 ag 37 | OPRM1-D1 ag cf 43 | HTR5A ag ctr2 inactive
CCOC(=O)C1(Cc2cccc(OC)c2)CCN(Cc2cccn2-c2nccs2)CC1	none
O=C(COC(=O)CNC(=O)c1cccc([N+](=O)[O-])c1)Nc1cccc(S(=O)(=O)N2CCCC2)c1	none
CC(C)(C)c1ccc(OCC(=O)Nc2ccc3c4c(cccc24)C(=O)NC3=O)cc1	OPRM1-OPRD1 ag 19 | OPRM1-D1 ag cf inactive | HTR5A ag ctr2 inactive
CCC(Cc1ccccc1)NC(=O)c1ccc2nc(N3CCOCC3)sc2c1 (stereo not given)	none
